Results from ChEMBL document CHEMBL5352422, “Development of l-Dopa-containing diketopiperazines as blood-brain barrier shuttle” (Eur J Med Chem, 2022).
Values after ≈ are worked out from the molar mass of the structure shown. Active and inactive are the calls of the source. The rule behind the calls is not given here.

Key:
[1] = Stability of the compound in hydrochloric acid buffer assessed as chemical hydrolysis by measuring half life at pH 1.2; assay type: physicochemical
Outline: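 Chemical hydrolysis at 37 °C in hydrochloric acid buffer pH 1.2 or phosphate buffer pH 7.4. Remaining compound followed by HPLC with UV detection. t1/2 and k_obs are means of three experiments ± SD.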

[2] = Induction of DNA damage in Primary human whole blood cell assessed as total DNA damage score at 500 nM incubated for 24 hrs by Comet assay (reference value: 35.4 to 77.9); assay type: functional
[3] = Genotoxicity in human Lymphocyte assessed as micronuclei formation measured per 1000 cells at 50 nM incubated for 72 hrs giemsa staining based analysis (reference value: 4.5 to 17.9); assay type: toxicity, cell-based; settings: 0.05 µM
Outline: (§1)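 Human whole-blood lymphocyte cultures with phytohemagglutinin, incubated with compound for 72 h at 37 °C. Cytochalasin B added at 44 h. Cells fixed in ice-cold methanol/acetic acid 1:1, cytospun, Giemsa-stained. At least 1000 binucleated lymphocytes per concentration scored for micronuclei by one observer.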

[4] = Induction of DNA damage in rat Cerebral cortex cell assessed as 8-OH-dG adducts formation at 500 nM incubated for 24 hrs by […] (reference value: 0.14 to 1.92 pg/ml); assay type: functional, Cerebral cortex neuron
Outline: (§2)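 Primary rat cerebral cortex neurons from fetuses, grown in neurobasal medium with FCS on poly-D-lysine flasks and used after 8 days. Aqueous compound at 10–500 nM for 24 h at 37 °C. Untreated cultures served as negative control and MMC 10^-7 M as positive control. 8-OH-dG measured with a commercial ELISA-type kit and reported in pg/mL. Four independent experiments, mean ± SD.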

[5] = Genotoxicity in human Lymphocyte assessed as micronuclei formation measured per 1000 cells at 250 nM incubated for 72 hrs giemsa staining based analysis (reference value: 4.5 to 17.9); assay type: toxicity, cell-based; settings: 0.25 µM; outline: as §1
[6] = Effective permeability of compound at 500 uM incubated for 18 hrs by […] method; assay type: ADME; settings: read-out: Peff
Outline: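 PAMPA-BBB: donor contained compound at 500 µM final in PBS pH 7.4 with 20% v/v MeOH. Incubated 18 h. Donor and acceptor concentrations measured by HPLC; effective permeability Pe (cm/s) calculated.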

[7] = Solubility of the compound in water by HPLC-UV analysis; assay type: physicochemical
[8] = Induction of DNA damage in rat Cerebral cortex cell assessed as total DNA damage score at 10 nM incubated for 24 hrs by Comet assay (reference value: 36.8 to 89.2); assay type: functional, Cerebral cortex neuron
[9] = Partition coefficient, logP of the compound by HPLC-UV analysis; assay type: physicochemical; settings: octanol/water
[10] = Stability of the compound in stimulated gastric fluid at 40 mg/ml pepsin by measuring half life measured upto 60 mins by HPLC analysis; assay type: ADME; settings: simulated gastric fluid with pepsin
Outline: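 USP simulated gastric fluid containing pepsin, preheated, in a 37 °C shaking water bath. Samples at 0, 15, 30 and 60 min were deproteinized with ice-cold acetonitrile containing 0.5% formic acid, centrifuged at 4 °C, filtered and analyzed by HPLC. Means of three experiments.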

[11] = Antioxidant activity against Primary human whole blood cell assessed as trolox equivalent of total antioxidant capacity at 100 nM incubated for 24 hrs (19.3 to 32.5 mmolequiv/L ); assay type: functional
[12] = Antioxidant activity against rat Cerebral cortex cell assessed as H2O2 equivalent of total oxidative stress at 500 nM incubated for 24 hrs (0.7 to 2.3 micromolequiv/L); assay type: functional, Cerebral cortex neuron
[13] = Stability in human plasma assessed as observed rate constant by HPLC method; assay type: ADME, cell-free
Outline: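 Stock added to 37 °C human plasma diluted with 0.02 M phosphate buffer pH 7.4 to 80% plasma. Aliquots taken over time were quenched with 0.01 M HCl in methanol, centrifuged 5 min at 5000 g, and supernatant analyzed by HPLC-UV. t1/2 and k_obs are means of three experiments ± SD.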

[14] = Antioxidant activity against rat Cerebral cortex cell assessed as H2O2 equivalent of total oxidative stress at 100 nM incubated for 24 hrs (0.7 to 2.3 micromolequiv/L); assay type: functional, Cerebral cortex neuron
[15] = Antioxidant activity against Primary human whole blood cell assessed as H2O2 equivalent of total oxidative stress at 50 nM incubated for 24 hrs (0.6 to 1.9 micromolequiv/L); assay type: functional
[16] = Stability of the compound in stimulated intestinal fluid at 10 mg/ml pancreatin by measuring half life measured upto 180 mins by HPLC analysis; assay type: ADME; settings: simulated intestinal fluid with pancreatin
Outline: (§3)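 USP simulated intestinal fluid containing pancreatin, in a 37 °C shaking water bath. Samples at 0, 60, 120 and 180 min were quenched with ice-cold acetonitrile containing 0.5% formic acid, centrifuged at 4 °C for 10 min, filtered and analyzed by HPLC. Means of three experiments ± SD.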

[17] = Induction of DNA damage in Primary human whole blood cell assessed as total DNA damage score at 250 nM incubated for 24 hrs by Comet assay (reference value: 35.4 to 77.9); assay type: functional
[18] = Cytotoxicity against rat Cerebral cortex cell at 10 to 500 nM incubated for 24 hrs by MTT assay; assay type: toxicity, cell-based; settings: cerebral cortex neuron, 0.5 µM, dose 10-500 nM
Outline: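 Primary cultures (rat fetal cortical neurons; human whole-blood cultures with phytohemagglutinin) exposed to aqueous compound at 10–500 nM for 24 h at 37 °C. Then incubated with 0.7 mg/mL MTT for 30 min at 37 °C, formazan extracted with isopropanol/formic acid 95:5, read at 560 nm. Control formazan = 100% viability. Mitomycin C 10^-7 M as positive control; n = 4.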

[19] = Induction of DNA damage in Primary human whole blood cell assessed as total DNA damage score at 100 nM incubated for 24 hrs by Comet assay (reference value: 35.4 to 77.9); assay type: functional
[20] = Antioxidant activity against rat Cerebral cortex cell assessed as trolox equivalent of total antioxidant capacity at 10 nM incubated for 24 hrs (14.7 to 27.5 mmolequiv/L ); assay type: functional, Cerebral cortex neuron
[21] = Stability of the compound in stimulated intestinal fluid at 10 mg/ml pancreatin by measuring observed rate constant measured upto 180 mins by HPLC analysis; assay type: ADME; settings: simulated gi fluid, 3 h; outline: as §3
[22] = Induction of DNA damage in rat Cerebral cortex cell assessed as 8-OH-dG adducts formation at 50 nM incubated for 24 hrs by […] (reference value: 0.14 to 1.92 pg/ml); assay type: functional, Cerebral cortex neuron; outline: as §2
[23] = test system: PC-12; test: Cytoprotective activity against MPP+ induced cell death in rat PC-12 cells at 10 to 500 nM preincubated with compound for 24 hrs followed by MPP+ exposure for 24 hrs by MTT assay; assay type: functional, cell-based; settings: dose 10-500 nM, time 48.0 hrs
Outline: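 PC12 cells in RPMI with horse and fetal calf serum on polylysine-coated flasks. Pretreated 24 h with compound (10–500 nM), then 25 µM MPP+ for a further 24 h. MTT formazan solubilized in SDS/HCl, read at 550 nm. Expressed as % of untreated control absorbance; n = 3, mean ± SD.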

[24] = Antioxidant activity against rat Cerebral cortex cell assessed as trolox equivalent of total antioxidant capacity at 100 nM incubated for 24 hrs (14.7 to 27.5 mmolequiv/L ); assay type: functional, Cerebral cortex neuron
[25] = Antioxidant activity against rat Cerebral cortex cell assessed as trolox equivalent of total antioxidant capacity at 50 nM incubated for 24 hrs (14.7 to 27.5 mmolequiv/L ); assay type: functional, Cerebral cortex neuron

C=CCSC[C@H]1NC(=O)[C@H](Cc2ccc(OC(C)=O)c(OC(C)=O)c2)NC1=O
half-life [1]: 18.9 h | Activity [2]: 36.1 | Activity [3]: 4.9 | Activity [4]: 0.15 pg/mL | Activity [5]: 5.2 | Papp at 18 h, 500 µM [6]: 2.42 ×10⁻⁶ cm/s | solubility [7]: 323 µg/mL (≈ 795 µM) | Activity [8]: 36.3 | logP [9]: 0.68 | half-life [10]: 22.4 h | Activity [11]: 19.7 mmolequiv/L | Activity [12]: 0.7 umolequiv/L | Kobs [13]: 7.22 h⁻¹ | Activity [14]: 0.7 umolequiv/L | Activity [15]: 0.7 umolequiv/L | half-life [16]: 0.68 h | Activity [17]: 35.7 | Activity [18]: Non-Toxic | Activity [19]: 35.5 | Activity [20]: 15.1 mmolequiv/L | Kobs [21]: 1.03 h⁻¹ | Activity [22]: 0.13 pg/mL | Activity [23]: Active | Activity [24]: 14.4 mmolequiv/L | Activity [25]: 14.3 mmolequiv/L

C#CCSC[C@H]1NC(=O)[C@H](Cc2ccc(OC(C)=O)c(OC(C)=O)c2)NC1=O
half-life [1]: 134 h | Activity [2]: 36.3 | Activity [3]: 4.8 | Activity [4]: 0.15 pg/mL | Activity [5]: 5.1 | Papp at 18 h, 500 µM [6]: 4.88 ×10⁻⁶ cm/s | solubility [7]: 630 µg/mL (≈ 1560 µM) | Activity [8]: 36.9 | logP [9]: 0.35 | half-life [10]: 57.1 h | Activity [11]: 19.5 mmolequiv/L | Activity [12]: 0.6 umolequiv/L | Kobs [13]: 0.332 h⁻¹ | Activity [14]: 0.6 umolequiv/L | Activity [15]: 0.6 umolequiv/L | half-life [16]: 3.51 h | Activity [17]: 35.9 | Activity [18]: Non-Toxic | Activity [19]: 35.6 | Activity [20]: 14.7 mmolequiv/L | Kobs [21]: 0.198 h⁻¹ | Activity [22]: 0.14 pg/mL | Activity [23]: Active | Activity [24]: 15.2 mmolequiv/L | Activity [25]: 15.5 mmolequiv/L
